Data set [1] deals with Mus musculus. Description: Reversal of high fat diet induced diabetes in B6 mouse assessed as improved glucose tolerance at 30 mg/kg/day, po administered for 2 weeks followed by 13 hrs fasting and measured by IPGTT. It is filed as functional, organism-based. In outline: (§1)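 Male C57BL/6 littermates fed 60 kcal% fat chow for 3 months from 1-2 months of age; DIO mice ≥35 g given HFD containing 0.03% w/w compound (about 30 mg/kg/day) or HFD alone for 2 weeks. HFD n=8; treated n=9.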

Data set [2] can be described thus: Plasma protein binding in human. It is filed as ADME, cell-free.
In data set [3] the target is T1, Low molecular weight phosphotyrosine protein phosphatase (Homo sapiens, UniProt P24666).
T1 sequence (P24666 whole entry): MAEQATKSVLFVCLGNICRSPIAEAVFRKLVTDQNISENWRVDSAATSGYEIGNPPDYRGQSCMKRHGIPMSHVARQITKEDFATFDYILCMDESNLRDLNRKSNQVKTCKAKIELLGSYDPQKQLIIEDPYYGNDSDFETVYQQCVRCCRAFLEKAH
Briefly: Inhibition of recombinant human LMPTP-A using OMFP or pNPP as substrate by fluorescence assay. The essentials: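 Recombinant human LMPTP-A in 50 mM Bis-Tris pH 6.0, 1 mM DTT, 0.01% Triton X-100, 37°C. With OMFP, fluorescence followed continuously (ex 485/em 525 nm). With pNPP, reaction stopped with 2 volumes 1 M NaOH and absorbance read at 405 nm. IC50 from inhibitor concentration vs % enzyme activity plots; n=4 unless otherwise noted.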

Data set [4] can be described thus: AUC in C57BL/6 mouse at 10 mg/kg, po measured upto 24 hrs by LC-MS/MS analysis. It counts as ADME, organism-based. Set-up: route oral, dose 10 mg/kg, time <=24. Particulars: in vivo.
For data set [5], the system named is Mus musculus. Briefly: Reversal of high fat diet induced diabetes in B6 mouse assessed as increase in insulin-stimulated IR tyrosine phosphorylation in liver at 30 mg/kg/day, po administered for 2 weeks by ELISA. It counts as functional, organism-based. The essentials: as §1
(An ELISA detects its analyte on a solid surface through an enzyme-linked reagent.)

Data set [6] has as its target T2, Low molecular weight phosphotyrosine protein phosphatase (Homo sapiens) (UniProt P24666).
T2 sequence (whole entry): T1 sequence (P24666 whole entry)
Description: Inhibition of LMPTP in human HepG2 cells assessed as increase in insulin-stimulated AKT Thr308 phosphorylation at 500 nM preincubated overnight followed by insulin stimulation for 5 mins by Western blotting analysis. It is filed as cell-based. In outline: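 HepG2 cells grown in EMEM with 10% FBS plus penicillin/streptomycin. Serum-starved (0.1% FBS) overnight with DMSO or 500 nM compound, then stimulated with 10 nM bovine insulin for 5 min at 37°C with compound still present. Lysates probed by Western blot for pAKT Thr308, normalized to total AKT or GAPDH. 8 independent experiments.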
(In western blotting, separated proteins are transferred to a membrane and probed.)

Data set [7] can be described thus: Oral bioavailability in C57BL/6 mouse at 10 mg/kg measured upto 24 hrs by LC-MS/MS analysis. It counts as ADME, organism-based. Particulars: in vivo.
The nature of data set [8]: Microsomal stability in mouse liver microsomes assessed as parent compound remaining measured after 1 hr. It counts as ADME, Microsome. Particulars: read-out: Stabilty.
The nature of data set [9]: Half life in C57BL/6 mouse at 10 mg/kg, po measured upto 24 hrs by LC-MS/MS analysis. It is filed as ADME, organism-based. Particulars: in vivo.
Data set [10] deals with Mus musculus. Description: Reversal of high fat diet induced diabetes in B6 mouse assessed as decrease in fasting insulin levels at 30 mg/kg/day, po administered for 2 weeks by ELISA. It is filed as functional, organism-based. The essentials: as §1
Data set [11] can be described thus: Plasma protein binding in mouse. It is filed as ADME, cell-free.
The nature of data set [12]: Microsomal stability in human liver microsomes assessed as parent compound remaining measured after 1 hr. Particulars: read-out: Stabilty. It counts as ADME, Microsome.
The nature of data set [13]: Volume of distribution in C57BL/6 mouse at 2 mg/kg, iv measured upto 24 hrs by LC-MS/MS analysis. It is filed as ADME, organism-based. Particulars: in vivo.
Data set [14] is described as follows: Cmax in C57BL/6 mouse at 10 mg/kg, po measured upto 24 hrs by LC-MS/MS analysis. It counts as ADME, organism-based. Set-up: route oral, dose 10 mg/kg, time <=24. Particulars: in vivo.
Data set [15] relates to Mus musculus. Briefly: Reversal of high fat diet induced diabetes in B6 mouse assessed as increase in insulin-stimulated AKT Thr308 phosphorylation in liver at 30 mg/kg/day, po administered for 2 weeks by Western blotting analysis. It is filed as functional, organism-based. The essentials:
as §1

Data set [16] addresses T2, Low molecular weight phosphotyrosine protein phosphatase (Homo sapiens). Description: Uncompetitive inhibition of recombinant human LMPTP-A using OMFP as substrate by Lineweaver-Burk plot analysis. In outline:
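Recombinant human LMPTP-A at 20 nM acting on increasing OMFP concentrations with increasing inhibitor concentrations. Buffer was 50 mM Bis-Tris pH 6.0, 1 mM DTT, 0.01% Triton X-100 at 37°C. Fluorescence read continuously (ex 485/em 525 nm). Rates fitted to Michaelis-Menten and mixed-model inhibition equations and shown as Lineweaver-Burk plots. 3 independent experiments in triplicate.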

What is called IC50 is the concentration that gives 50% inhibition. By AUC is commonly meant concentration integrated over time. Lower therefore signals low exposure. Broadly, the Vd is the apparent volume that relates the amount in the body to the concentration in plasma or blood. The term Cmax denotes the maximum level reached in the sampled fluid or tissue.

Calls of active or inactive are those of the source. The calls are words filed in the database; no cut-off is given here. Where only a bound is given, the exact number is not on record here.

`Nc1ncn(Cc2c(Cl)cncc2Cl)c2ncnc1-2`: the result with Mus musculus [1], in the data set on Mus musculus [5], with Mus musculus [10] and in the data set with Mus musculus [15] was Active. Moreover, the PPB in data set [2] is given as 88%; in data set [11], 89%. In data set [3], the IC50 turned out to be 83 nM. For the same molecule, the AUC in data set [4] worked out at 9501 ng·h/mL. Also, the inhibition entry in [6] is “Active”. Further, in [7], the F was determined as 100%. The remaining at 1 h in data set [8] and in data set [12] was greater than 90% throughout. Also, the t1/2 in [9] was 0.71 h. This molecule displayed a Vd in [13] of 0.81 L/kg. For the same molecule, in [14], the Cmax was 8220 ng/mL.

As to `N#Cc1ccccc1-c1nc2c(N)ncn(Cc3c(Cl)cccc3Cl)c-2n1`, the IC50 in data set [3] came out at 245 nM.

As for `Nc1ncn(Cc2cccc(Cl)c2)c2ncnc1-2`, the concentration for half-maximal inhibition (IC50) in [3] amounted to 18500 nM.

As to `Nc1ncn(Cc2ccc(Cl)cc2Cl)c2ncnc1-2`, in data set [3], the IC50 worked out at 1020 nM.

For `COc1ccccc1-c1nc2c(N)ncn(Cc3c(Cl)cccc3Cl)c-2n1`, the IC50 in data set [3] came to 106 nM.

Consider `Cc1ccc(-c2nc3c(N)ncn(Cc4c(Cl)cccc4Cl)c-3n2)cc1`, for which the IC50 in data set [3] is 119 nM.

Turning to `Nc1ncn(Cc2c(Cl)cccc2Cl)c2nc(Cl)nc1-2`, the IC50 in data set [3] came out at 27800 nM.

As to `Cc1nc2c(N)ncn(Cc3c(Cl)cccc3Cl)c-2n1`, the IC50 in data set [3] was determined as 306 nM.

Turning to `Nc1ncn(Cc2c(Cl)cccc2Cl)c2nc(-c3ccccc3Cl)nc1-2`, the IC50 in [3] is 171 nM.

Take `Nc1ncn(Cc2c(Cl)cccc2Cl)c2ncnc1-2`: the IC50 in data set [3] was 239 nM. Besides, the AUC in data set [4] was found to be 18544 ng·h/mL. Besides, the F in data set [7] turned out to be 66%. In data set [9], this molecule registered a t1/2 of 4.71 h. The Vd in [13] was found to be 3.01 L/kg. Moreover, the Cmax in data set [14] was 5018 ng/mL.

Take `Nc1ncn(Cc2ccc(Cl)cc2)c2ncnc1-2`: the IC50 in data set [3] was found to be 19400 nM.

As to `Nc1ncn(Cc2ccccc2)c2ncnc1-2` [3-BENZYLADENINE], in [3], the IC50 is 13600 nM.

For the molecule `Nc1ncn(Cc2c(Cl)cccc2Cl)c2nc(-c3ccccc3F)nc1-2`, in data set [3], the IC50 worked out at 147 nM.

Consider `Cc1ccccc1-c1nc2c(N)ncn(Cc3c(Cl)cncc3Cl)c-2n1`, for which, in data set [3], the IC50 was found to be 6 nM. The AUC in data set [4] was determined as 38 ng·h/mL. For the same molecule, in data set [7], the F was found to be 3%. The t1/2 in data set [9] is 1.55 h. For the same molecule, in data set [13], the Vd came out at 4.04 L/kg. This molecule also had a Cmax in [14] of 17 ng/mL.

`Nc1ncn(Cc2c(Cl)cccc2Cl)c2nc(-c3ccccc3)nc1-2`: the IC50 in [3] is 104 nM.

Consider `Nc1ncn(Cc2c(Cl)cccc2Cl)c2nc(-c3ccc(F)cc3)nc1-2`, for which the IC50 in data set [3] is 117 nM.

In the case of `Nc1ncn(Cc2c(Cl)cccc2Cl)c2nc(-c3cccc(F)c3)nc1-2`, the IC50 in data set [3] was 239 nM.

Regarding `Cc1cccc(-c2nc3c(N)ncn(Cc4c(Cl)cccc4Cl)c-3n2)c1`, in [3], the IC50 worked out at 87 nM.

As to `Nc1ncn(Cc2ccccc2Cl)c2ncnc1-2`, the IC50 in data set [3] stood at 1930 nM.

Take `Cc1cccc(C)c1Cn1cnc(N)c2ncnc1-2`: the IC50 in data set [3] was 3430 nM.

Consider `Cc1ccccc1-c1nc2c(N)ncn(Cc3c(Cl)cccc3Cl)c-2n1`, for which the IC50 in [3] is 20 nM. Besides, in data set [4], the AUC came to 312 ng·h/mL. For the same molecule, the F in [7] is 19%. Besides, in data set [9], the t1/2 was 1.35 h. In addition, the inhibition result in data set [16] was “Active”. The molecule also gave a Vd in [13] of 2.75 L/kg. The molecule also registered a Cmax in data set [14] of 134 ng/mL.

On to `Nc1ncn(Cc2c(Cl)cccc2Cl)c2nc(-c3cccc(Cl)c3)nc1-2`, for which, in data set [3], the IC50 is 380 nM.

For `Nc1ncn(Cc2c(Cl)cccc2Cl)c2nc(Br)nc1-2`, the IC50 in data set [3] stood at 17600 nM.

For the molecule `Nc1ncn(Cc2c(Cl)cccc2Cl)c2nc(-c3ccc(Cl)cc3)nc1-2`, the half-maximal inhibitory concentration (IC50) in data set [3] stood at 288 nM.

The values are drawn from ChEMBL document CHEMBL4837200, “Discovery of Orally Bioavailable Purine-Based Inhibitors of the Low-Molecular-Weight Protein Tyrosine Phosphatase” (J Med Chem, 2021).
